# According to ChEMBL document CHEMBL5543129, “Peptide Inhibitor Targeting the Extraterminal Domain in BRD4 Potently Suppresses Breast Cancer Both In Vitro and In Vivo” (J Med Chem, 2024):
# Active and inactive are the calls of the source. The calls are words filed in the database; no cut-off is given here. Square brackets hold non-standard residues; d marks the D form. Peptide text beside a SMILES is read from it. Hyp = O=C(O)[C@@H]1C[C@@H](O)CN1; Ahx = NCCCCCC(=O)O
# Assays:
# [1] = tested on: T47D; experiment: Inhibition of colony formation in human T47D cells at 10 uM incubated for 2 weeks by crystal violet staining based assay; format: functional, cell-based
# In short: (§1)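 Cells are seeded at 1 × 10^3/well and treated with peptide (10 μM) for 2 weeks, alone or with JQ1 5 μM, iJMJD6 10 μM, ICI 2.5 μM, or tamoxifen 3 μM (tamoxifen-resistant lines). Colonies are stained with crystal violet, dissolved in 10% acetic acid, and read at 590 nm. Three biological repeats.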
# [2] = tested on: BT-549; experiment: Inhibition of colony formation in human BT-549 cells at 10 uM incubated for 2 weeks by crystal violet staining based assay; format: functional, cell-based; in short: as §1
# [3] = Toxicity in BALB/c mouse xenografted with human […] assessed as body weight loss at 25 mg/kg, ip administered every 2 days; format: organism-based; conditions: in vivo, 48 h
# In short: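 Female BALB/c nude mice (4–6 weeks) received 5 × 10^6 MCF7 cells sc in PBS, with estrogen (E2, 10–2 M) brushed on the neck every 2 days. Mice were randomized at about 50 mm3 tumor volume. Peptide in normal saline was given ip at 25 mg/kg every 2 days. Body weight was monitored.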
# [4] = Downregulation of BRD4 protein expression in human MCF7 cells assessed as fold change in remaining BRD4 level at 10 uM incubated for 24 hrs by immunoblotting analysis (reference value: 1); format: functional
# In short: (§2)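 Cells treated with peptide (10 μM) for 24 h. Lysates in Tris/NaCl/EDTA/1% Triton X-100, run on 10% SDS-PAGE and immunoblotted with ECL detection. β-actin as loading control. Three repeats, quantified against untreated cells.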
# [5] = Downregulation of JMJD6 protein expression in human MCF7 cells assessed as fold change in remaining JMJD6 level at 10 uM incubated for 24 hrs by immunoblotting analysis (reference value: 1); format: functional; in short: as §2
# [6] = Downregulation of […] protein expression in human MCF7 cells assessed as fold change in remaining c-Myc level at 10 uM incubated for 24 hrs by immunoblotting analysis (reference value: 1); format: functional; in short: as §2
# [7] = Downregulation of c-Myc protein expression in human MDA-MB-231 cells assessed as fold change in remaining c-Myc level at 10 uM incubated for 24 hrs by immunoblotting analysis (reference value: 1); format: functional
# In short: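 Cells (MCF7 or MDA-MB-231 in DMEM, 10% FBS, 37 °C, 5% CO2) are treated with peptide for 24 h. Lysates are taken in Tris/NaCl/EDTA/1% Triton buffer and run on 10% SDS-PAGE. Immunoblots are normalised to β-actin loading control; three repeats.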
# [8] = tested on: Mus musculus; experiment: Downregulation of JMJD6 mRNA expression in BALB/c mouse tumor xenografted with human MCF7 cells at 25 mg/kg, ip administered every 2 days by RT-qPCR analysis; format: functional, organism-based
# [9] = tested on: MCF7; experiment: Inhibition of colony formation in human MCF7 cells at 10 uM incubated for 2 weeks in presence of 5 uM JQ1 by crystal violet staining based assay; format: functional, cell-based; in short: as §1
# [10] = tested on: MDA-MB-231; experiment: Antiproliferative activity against human MDA-MB-231 cells at 10 uM incubated for 1 week in presence of 5 uM JQ1 by CellTiter 96 Aqueous One Solution based assay; format: functional, cell-based; conditions: time 1.0 weeks
# In short: (§3)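 Cells seeded at 2 × 10^3/well and treated with peptide (10 μM) alone or combined with JQ1 (5 μM), iJMJD6 (10 μM) or ICI (2.5 μM), as the line states. Viability read by MTS reagent, 1 h at 37 °C, A490. Three biological repeats.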
# [11] = tested on: MCF7; experiment: Antiproliferative activity against human MCF7 cells at 10 uM incubated for 1 week in presence of JMJD6 inhibitor by CellTiter 96 Aqueous One Solution based assay; format: functional, cell-based; conditions: time 1.0 weeks; in short: as §3
# [12] = tested on: MDA-MB-231; experiment: Inhibition of colony formation in human MDA-MB-231 cells at 10 uM incubated for 2 weeks in presence of JMJD6 inhibitor by crystal violet staining based assay; format: functional, cell-based; in short: as §1
# [13] = Toxicity in BALB/c mouse xenografted with human MCF7 cells assessed as change in heart at 12.5 mg/kg, ip administered every 2 days in presence of 12.5 mg/kg JMJD6 inhibitor; format: organism-based; conditions: in vivo, 48 h
# In short: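 Female BALB/c nude mice carried MCF7 xenografts (5 × 10^6 cells sc, E2 10–2 M brushed every 2 days) and were randomized at about 50 mm3. Peptide was given at 12.5 mg/kg ip every 2 days, and iJMJD6 (DMSO/PBS 1:20) at 12.5 mg/kg ip every other day, alone or combined. Body and organ weights were recorded.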
# [14] = tested on: MCF7; experiment: Antiproliferative activity against human MCF7 cells at 10 uM incubated for 1 week in presence of fulvestrant by CellTiter 96 Aqueous One Solution based assay; format: functional, cell-based; conditions: time 1.0 weeks; in short: as §3
# [15] = tested on: T47D; experiment: Inhibition of colony formation in human T47D cells at 10 uM incubated for 2 weeks in presence of fulvestrant by crystal violet staining based assay; format: functional, cell-based; in short: as §1
# [16] = tested on: T47D; experiment: Inhibition of cell migration in human T47D cells at 10 uM incubated for 24 hrs in presence of fulvestrant by inverted microscopic analysis; format: functional, cell-based
# In short: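 Cells are seeded at 5 × 10^5/well and scratched at 80–90% confluence. They are kept in serum-free medium with peptide (10 μM); partner agents are JQ1 5 μM, iJMJD6 10 μM, or ICI 2.5 μM. Wound area is imaged by inverted microscope at 0 and 12 or 24 h. Wound closure % = (A0−A1)/A0 × 100. Three biological repeats.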
# [17] = tested on: MCF7; experiment: Antitumor activity against human MCF7 cells xenografted in BALB/c nude mouse assessed as reduction in tumor weight at 12.5 mg/kg, ip administered every 2 days in presence of 2.5 mg/kg fulvestrant; format: functional, organism-based
# In short: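 MCF7 xenografts in female BALB/c nude mice on E2 (10^-2 M, every 2 days), randomised at ~50 mm3. Peptide 12.5 mg/kg ip every 2 days with fulvestrant 2.5 mg/kg sc (DMSO/corn oil 1:10) every 6 days. Caliper volume (1/2 × L × W²); tumours weighed at the end.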
# [18] = Toxicity in BALB/c mouse xenografted with human MCF7 cells assessed as change in body weight at 2.5 mg/kg, ip administered every 2 days in presence of 12.5 mg/kg fulvestrant; format: organism-based; conditions: in vivo, 48 h
# [19] = tested on: MCF7; experiment: Inhibition of colony formation in human MCF7 cells at 10 uM incubated for 2 weeks in presence of tamoxifen by crystal violet staining based assay; format: functional, cell-based; in short: as §1
# [20] = Downregulation of N-myc protein expression in BALB/c mouse tumor xenografted with human MCF7 cells assessed as fold change in remaining N-myc level at 25 mg/kg, ip administered every 2 days by immunoblotting analysis; format: functional
# In short: (§4)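 Tumours taken from xenograft mice dosed with peptide at 25 mg/kg ip every 2 days. […] Three repeats.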
# [21] = Downregulation of JMJD6 protein expression in BALB/c mouse tumor xenografted with human MDA-MB-231 cells assessed as fold change in remaining JMJD6 level at 25 mg/kg, ip administered every 2 days by immunoblotting analysis; format: functional; in short: as §4
Molecule,inhibition [1],inhibition [2],Activity [3],fold change (FC) [4],fold change (FC) [5],fold change (FC) [6],fold change (FC) [7],Activity [8],inhibition [9],Activity [10],Activity [11],inhibition [12],Activity [13],Activity [14],inhibition [15],inhibition [16],Activity [17],Activity [18],inhibition [19],fold change (FC) [20],further results
H-YGRKKRRQRRRRNQKFKCGE-OH,Active,Active,Non-Toxic,1.14,0.91,0.45,0.77,inactive,Active,Active,Active,Active,Non-Toxic,Active,Active,Active,Active,Non-Toxic,Active,0.38,fold change (FC) [21]: 0.98
CC[C@H](C)[C@H](NC(=O)[C@H](Cc1ccc(O)cc1)NC(=O)[C@@H]1C[C@@H](O)CN1C(=O)[C@H](C)NC(=O)[C@@H](NC(=O)CCCCCNC(=O)[C@H](CCC(=O)O)NC(=O)CNC(=O)[C@H](CS)NC(=O)[C@H](CCCCN)NC(=O)[C@H](Cc1ccccc1)NC(=O)[C@H](CCCCN)NC(=O)[C@H](CCC(N)=O)NC(=O)[C@H](CC(N)=O)NC(=O)[C@H](CCCNC(=N)N)NC(=O)[C@H](CCCNC(=N)N)NC(=O)[C@H](CCCNC(=N)N)NC(=O)[C@H](CCCNC(=N)N)NC(=O)[C@H](CCC(N)=O)NC(=O)[C@H](CCCNC(=N)N)NC(=O)[C@H](CCCNC(=N)N)NC(=O)[C@H](CCCCN)NC(=O)[C@H](CCCCN)NC(=O)[C@H](CCCNC(=N)N)NC(=O)CNC(=O)[C@@H](N)Cc1ccc(O)cc1)[C@@H](C)CC)C(=O)O (H-YGRKKRRQRRRRNQKFKCGE[Ahx]IA[Hyp]YI-OH),Active,Active,Non-Toxic,0.63,0.5,0.53,0.85,inactive,Active,Active,Active,Active,Non-Toxic,Active,Active,Active,Active,Non-Toxic,Active,0.43,fold change (FC) [21]: 0.48
